Data taken from ChEMBL document CHEMBL1137786, “Design, synthesis, biological evaluation, and structure-activity relationship (SAR) discussion of dipeptidyl boronate proteasome inhibitors, part I: comprehensive understanding of the SAR of alpha-amino acid boronates” (J Med Chem, 2009).

Legend:
[1] = Inhibition of chymotrypsin-like activity of human 20s proteasome beta 5 subunit assessed as hydrolysis of fluorogenic substrate
NCI-H460 = experiment: Cytotoxicity against human H460 cells after 72 hrs by MTT assay; format: functional, cell-based; conditions: NCI-H460, 72 h
Procedure, shortened: (§1)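 BGC-823, KB, NCI-H460, HepG2 and SW-480 cells were maintained in RPMI 1640 with 10% FBS at 37 °C, 5% CO2. MTT added from a 5 mg/mL solution for 4 h at 37 °C. Formazan dissolved in DMSO after centrifugation, A540 read.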

SW480 = experiment: Cytotoxicity against human SW480 cells after 72 hrs by MTT assay; format: functional, cell-based; conditions: SW480, 72 h; procedure, shortened: as §1
SK-OV-3 = experiment: Cytotoxicity against human SKOV3 cells after 72 hrs by MTT assay; format: functional, cell-based; conditions: SK-OV-3, 72 h
Procedure, shortened: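 SKOV-3 cells were cultured in McCoy's 5A with 10% FBS at 37 °C, 5% CO2. MTT added from a 5 mg/mL solution for 4 h at 37 °C. Formazan dissolved in DMSO, absorbance measured at 540 nm.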

A549 = experiment: Cytotoxicity against human A549 cells after 72 hrs by MTT assay; format: functional, cell-based; conditions: A549, 72 h
Procedure, shortened: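 A549 cells were cultured in F12-K with 10% FBS at 37 °C, 5% CO2. MTT from a 5 mg/mL solution added for 4 h at 37 °C. Medium removed after centrifugation, formazan taken up in DMSO, read at 540 nm.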

HeLa = experiment: Cytotoxicity against human HeLa cells after 72 hrs by MTT assay; format: functional, cell-based
Procedure, shortened: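 HeLa cells were cultured in EMEM with 10% FBS at 37 °C, 5% CO2. MTT added from a 5 mg/mL solution for 4 h at 37 °C. Plates centrifuged, formazan dissolved in DMSO, A540 read.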

KB = experiment: Cytotoxicity against human KB cells after 72 hrs by MTT assay; format: functional, cell-based; procedure, shortened: as §1
HepG2 = experiment: Cytotoxicity against human HepG2 cells after 72 hrs by MTT assay; format: functional, cell-based; conditions: HepG2, 72 h; procedure, shortened: as §1
BGC-823 = experiment: Cytotoxicity against human BGC823 cells after 72 hrs by MTT assay; format: functional, cell-based; conditions: BGC-823, 72 h; procedure, shortened: as §1
HL-60 = experiment: Cytotoxicity against human HL60 cells after 72 hrs by MTT assay; format: functional, cell-based; conditions: HL-60, 72 h
Procedure, shortened: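 HL-60 cells grown in IMDM with 20% FBS at 37 °C, 5% CO2. MTT added from a 5 mg/mL solution for 4 h at 37 °C. Plates centrifuged, medium discarded, formazan dissolved in DMSO, absorbance read at 540 nm.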

U-266 = experiment: Cytotoxicity against human U266 cells after 72 hrs by MTT assay; format: functional, cell-based; conditions: U-266, 72 h
Procedure, shortened: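 U266 myeloma cells were grown in RPMI 1640 with 15% FBS at 37 °C, 5% CO2. MTT added from a 5 mg/mL solution for 4 h at 37 °C. Plates centrifuged, formazan dissolved in DMSO, absorbance at 540 nm.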

Row | Structure (SMILES) | IC50 [1] [nM] | further results
1 | CC(C)(C)OC(=O)N[C@@H](Cc1ccc(O)cc1)C(=O)N[C@@H](Cc1ccccc1)B1O[C@@H]2C[C@@H]3C[C@@H](C3(C)C)[C@]2(C)O1 | 114 | –
2 | CC1(C)[C@@H]2C[C@H]3OB([C@H](Cc4ccc(F)cc4)NC(=O)[C@H](Cc4ccccc4)NC(=O)c4cnccn4)O[C@@]3(C)[C@H]1C2 | 3.21 | –
3 | CCCC[C@H](NC(=O)[C@H](Cc1ccccc1)NC(C)=O)B1O[C@@H]2C[C@@H]3C[C@@H](C3(C)C)[C@]2(C)O1 | 8.46 | –
4 | CC(=O)N[C@@H](Cc1ccccc1)C(=O)N[C@@H](Cc1ccc(C)cc1)B1O[C@@H]2C[C@@H]3C[C@@H](C3(C)C)[C@]2(C)O1 | 2.73 | –
5 | CC(C)C[C@H](NC(=O)[C@H](Cc1ccc(O)cc1)NC(=O)OC(C)(C)C)B1O[C@@H]2C[C@@H]3C[C@@H](C3(C)C)[C@]2(C)O1 | 16.4 | –
6 | CC(C)C[C@H](NC(=O)OC(C)(C)C)C(=O)N[C@@H](Cc1ccccc1)B1O[C@@H]2C[C@@H]3C[C@@H](C3(C)C)[C@]2(C)O1 | 120 | –
7 | Cc1ccc(C[C@H](NC(=O)[C@H](CC(C)C)NC(=O)OC(C)(C)C)B2O[C@@H]3C[C@@H]4C[C@@H](C4(C)C)[C@]3(C)O2)cc1 | 471 | –
8 | CC(C)C[C@@H](NC(=O)[C@H](Cc1ccccc1)NC(=O)c1cccc2c1CCCC2)B(O)O | 9.19 | –
9 | CC(C)C[C@@H](NC(=O)[C@H](Cc1ccccc1)NC(=O)C1CCCc2ccccc21)B(O)O (some centres not stated) | 2290 | –
10 | O=C(N[C@@H](Cc1ccccc1)C(=O)N[C@@H](Cc1ccc(F)cc1)B(O)O)c1cnccn1 | 4.37 | –
11 | CC(C)C[C@H](NC(=O)[C@H](Cc1ccccc1)NC(=O)[C@H]1CCCc2ccccc21)B(O)O | 1.2 | IC50 (NCI-H460): 36 nM; IC50 (SW480): 30 nM; IC50 (SK-OV-3): 40 nM; IC50 (A549): 38.5 nM; IC50 (HeLa): 37.5 nM; IC50 (KB): 70 nM; IC50 (HepG2): 60 nM; IC50 (BGC-823): 580 nM; IC50 (HL-60): 9.55 nM; IC50 (U-266): 2.28 nM
12 | CC(C)C[C@H](NC(=O)[C@H](Cc1ccccc1)NC(=O)c1cccc2c1CCCC2)B(O)O | 1.6 | IC50 (NCI-H460): 21.5 nM; IC50 (SW480): 30 nM; IC50 (SK-OV-3): 60 nM; IC50 (A549): 40.5 nM; IC50 (HeLa): 23.2 nM; IC50 (KB): 9.8 nM; IC50 (HepG2): 13.1 nM; IC50 (BGC-823): 1210 nM; IC50 (HL-60): 9.25 nM; IC50 (U-266): 2.95 nM
13 | CC(C)C[C@H](NC(=O)[C@H](Cc1ccccc1)NC(=O)c1cnccn1)B1O[C@@H]2C[C@@H]3C[C@@H](C3(C)C)[C@]2(C)O1 | 1.92 | –
14 | CC(C)C[C@H](NC(=O)[C@@H](NC(=O)c1cccc2c1CCCC2)C(C)C)B1O[C@@H]2C[C@@H]3C[C@@H](C3(C)C)[C@]2(C)O1 | 6.96 | –
15 | CC(C)C[C@H](NC(=O)[C@H](CC(C)C)NC(=O)c1cccc2c1CCCC2)B1O[C@@H]2C[C@@H]3C[C@@H](C3(C)C)[C@]2(C)O1 | 1.15 | –
16 | Cc1ccc(C[C@H](NC(=O)[C@H](Cc2ccccc2)NC(=O)c2cnccn2)B2O[C@@H]3C[C@@H]4C[C@@H](C4(C)C)[C@]3(C)O2)cc1 | 4.85 | –
17 | CCC[C@H](NC(=O)[C@H](CC(C)C)NC(=O)OC(C)(C)C)B1O[C@@H]2C[C@@H]3C[C@@H](C3(C)C)[C@]2(C)O1 | 49.5 | –
18 | CC(C)C[C@@H](NC(=O)[C@H](Cc1ccccc1)NC(=O)c1cnccn1)B(O)O | 700 | –
19 | CC(C)C[C@H](NC(=O)[C@H](Cc1ccccc1)NC(=O)c1cnccn1)B(O)O [BORTEZOMIB] | – | IC50 (NCI-H460): 115 nM; IC50 (SW480): 50 nM; IC50 (SK-OV-3): 130 nM; IC50 (A549): 255 nM; IC50 (HeLa): 92 nM; IC50 (KB): 59.5 nM; IC50 (HepG2): 37.5 nM; IC50 (BGC-823): 880 nM; IC50 (HL-60): 5.5 nM; IC50 (U-266): 2.45 nM

More lines, main results first:

Row | IC50 [1] [nM] | Structure (SMILES) | further results
20 | 1.34 | CC(C)C[C@H](NC(=O)[C@H](Cc1cccc2ccccc12)NC(=O)c1cccc2c1CCCC2)B1OC2C[C@@H]3C[C@@H](C3(C)C)[C@]2(C)O1 (some centres not stated) | –
21 | 1.16 | CC(C)C[C@H](NC(=O)[C@H](Cc1ccc2ccccc2c1)NC(=O)C1CCCc2ccccc21)B1OC2C[C@@H]3C[C@@H](C3(C)C)[C@]2(C)O1 (some centres not stated) | –
22 | 3.34 | Cc1ccc(C[C@H](NC(=O)[C@H](Cc2c[nH]c3ccccc23)NC(=O)OCc2ccccc2)B2O[C@@H]3C[C@@H]4C[C@@H](C4(C)C)[C@]3(C)O2)cc1 | –
23 | 0.76 | CC(C)C[C@H](NC(=O)[C@H](Cc1ccccc1)NC(=O)c1cccc2c1CCCC2)B1O[C@@H]2C[C@@H]3C[C@@H](C3(C)C)[C@]2(C)O1 | –
24 | 14.2 | CC(C)C[C@H](NC(=O)[C@H](CC(C)C)NC(=O)C1CCCc2ccccc21)B1O[C@@H]2C[C@@H]3C[C@@H](C3(C)C)[C@]2(C)O1 (some centres not stated) | –
25 | 17.2 | CCC(C)[C@H](NC(=O)C1CCCc2ccccc21)C(=O)N[C@@H](CC(C)C)B1O[C@@H]2C[C@@H]3C[C@@H](C3(C)C)[C@]2(C)O1 (some centres not stated) | –
26 | 7.63 | CC(C)C[C@H](NC(=O)[C@H](Cc1ccc2ccccc2c1)NC(=O)C1CCCc2ccccc21)B1O[C@@H]2C[C@@H]3C[C@@H](C3(C)C)[C@]2(C)O1 (some centres not stated) | –
27 | 1.16 | Cc1ccc(C[C@H](NC(=O)[C@H](Cc2ccccc2)NC(=O)C2CCc3ccccc3C2)B2O[C@@H]3C[C@@H]4C[C@@H](C4(C)C)[C@]3(C)O2)cc1 (some centres not stated) | –
28 | 6.7 | Cc1ccc(C[C@H](NC(=O)[C@H](Cc2ccccc2)NC(=O)[C@H]2CCCc3ccccc32)B2O[C@@H]3C[C@@H]4C[C@@H](C4(C)C)[C@]3(C)O2)cc1 | –
29 | 2.46 | CC(C)C[C@H](NC(=O)[C@H](Cc1cccc2ccccc12)NC(=O)c1ccc2ccccc2c1)B1O[C@@H]2C[C@@H]3C[C@@H](C3(C)C)[C@]2(C)O1 | –
30 | 5.24 | CC1(C)[C@@H]2C[C@H]3OB([C@H](Cc4ccccc4)NC(=O)[C@H](Cc4ccccc4)NC(=O)[C@H]4CCCc5ccccc54)O[C@@]3(C)[C@H]1C2 | –
31 | 41.2 | CC(C)C[C@H](NC(=O)[C@H](Cc1c[nH]c2ccccc12)NC(=O)OCc1ccccc1)B1O[C@@H]2C[C@@H]3C[C@@H](C3(C)C)[C@]2(C)O1 | –
32 | 1.26 | CC1(C)[C@@H]2C[C@H]3OB([C@H](Cc4ccc(F)cc4)NC(=O)[C@H](Cc4ccccc4)NC(=O)[C@H]4CCCc5ccccc54)O[C@@]3(C)[C@H]1C2 | –
33 | 1.92 | CCCC[C@H](NC(=O)[C@H](Cc1ccccc1)NC(=O)[C@H]1CCCc2ccccc21)B1O[C@@H]2C[C@@H]3C[C@@H](C3(C)C)[C@]2(C)O1 | –
34 | 4.26 | CC(C)C[C@H](NC(=O)[C@H](Cc1cccc2ccccc12)NC(=O)C1CCCc2ccccc21)B1O[C@@H]2C[C@@H]3C[C@@H](C3(C)C)[C@]2(C)O1 (some centres not stated) | –
35 | 4.18 | CC(C)C[C@H](NC(=O)[C@H](Cc1ccccc1)NC(=O)C1CCCc2ccccc21)B1O[C@@H]2C[C@@H]3C[C@@H](C3(C)C)[C@]2(C)O1 (some centres not stated) | –
36 | 6.12 | CC(C)C[C@H](NC(=O)[C@H](Cc1ccc2ccccc2c1)NC(=O)[C@H]1CCCc2ccccc21)B1O[C@@H]2C[C@@H]3C[C@@H](C3(C)C)[C@]2(C)O1 | –
37 | 5.17 | CC(C)C[C@H](NC(=O)[C@H](Cc1ccccc1)NC(=O)[C@@H]1CCCc2ccccc21)B1O[C@@H]2C[C@@H]3C[C@@H](C3(C)C)[C@]2(C)O1 | –
38 | 3.37 | CC1(C)[C@@H]2C[C@H]3OB([C@H](Cc4ccccc4)NC(=O)[C@H](Cc4ccccc4)NC(=O)C4CCc5ccccc5C4)O[C@@]3(C)[C@H]1C2 (some centres not stated) | –
39 | 3.67 | CC(C)C[C@H](NC(=O)[C@H](Cc1c[nH]c2ccccc12)NC(=O)C1CCCc2ccccc21)B1O[C@@H]2C[C@@H]3C[C@@H](C3(C)C)[C@]2(C)O1 (some centres not stated) | –
40 | 1.12 | CC(C)C[C@H](NC(=O)[C@H](Cc1ccccc1)NC(=O)[C@H]1CCCc2ccccc21)B1O[C@@H]2C[C@@H]3C[C@@H](C3(C)C)[C@]2(C)O1 | –
41 | 39 | CC(C)C[C@H](NC(=O)[C@@H](NC(=O)C1CCCc2ccccc21)C(C)C)B1O[C@@H]2C[C@@H]3C[C@@H](C3(C)C)[C@]2(C)O1 (some centres not stated) | –
42 | 1.46 | CC(C)C[C@H](NC(=O)[C@H](Cc1ccccc1)NC(=O)C1CCc2ccccc2C1)B1O[C@@H]2C[C@@H]3C[C@@H](C3(C)C)[C@]2(C)O1 (some centres not stated) | –
43 | 2.34 | CC(=O)N[C@@H](Cc1ccccc1)C(=O)N[C@@H](CC(C)C)B1O[C@@H]2C[C@@H]3C[C@@H](C3(C)C)[C@]2(C)O1 | –
